The species entered for experiment [1] is Oryctolagus cuniculus. The experiment is described as follows: Antagonist activity pA2, was measured in the in vitro rabbit aorta strip assay. In kind it is functional. As to conditions: read-out: pA2 (converted). The procedure, abridged: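 Isolated rabbit aorta strip (method of Rioux et al.); pA2 against the ANG II dose-response curve, determined at low antagonist doses within the competitive-inhibition range.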

The target of experiment [2] is Angiotensin II receptor (Rattus norvegicus) (UniProt P29089+P25095+P35351). The experiment is described as follows: In vivo blood pressure increase produced by a 1 ug bolus i.v. It counts as functional, organism-based. Put shortly: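 Rat blood pressure assay (Regoli et al.); agonist activity read as the mmHg rise in blood pressure after a 1 μg intravenous bolus of compound.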

In experiment [3] the test system is Rattus norvegicus. In words: Residual ANG II-like antagonist activity, ID50 was measured in vivo, in the rat blood pressure assay. In kind it is functional.
Experiment [4] concerns Angiotensin II receptor (Oryctolagus cuniculus). The experiment is described as follows: Angiotensin II-like agonist activity, measured in the in vitro rabbit aorta strip assay.

*1 amine or outer side, *2 acyl side, *3 side chain or, on linkers, in order; H or OH if unused. Where a SMILES comes first, the peptide text is derived from it. [ ]: non-standard residue; d: D form. Phe(4-SO2NH2) = N[C@@H](Cc1ccc(S(N)(=O)=O)cc1)C(=O)O; Phe(4-NO2) = N[C@@H](Cc1ccc([N+](=O)[O-])cc1)C(=O)O; Phe(4-SO3H) = N[C@@H](Cc1ccc(S(=O)(=O)O)cc1)C(=O)O; X2 = CC(=O)NCSc1ccc(C[C@H](N[*:1])C(=O)[*:2])cc1; Phe(4-B(OH)2) = N[C@@H](Cc1ccc(B(O)O)cc1)C(=O)O; Phe(4-Cl) = N[C@@H](Cc1ccc(Cl)cc1)C(=O)O; X1 = O=C([C@H](Cc1ccc(S)cc1)N[*:1])[*:2]; Phe(4-NH2) = Nc1ccc(C[C@H](N)C(=O)O)cc1; Sar = CNCC(=O)O

Regarding `CC[C@H](C)[C@H](NC(=O)[C@H](Cc1ccc(Cl)cc1)NC(=O)[C@@H](NC(=O)[C@H](CCCN=C(N)N)NC(=O)CNC)C(C)C)C(=O)N[C@@H](Cc1c[nH]cn1)C(=O)N1CCC[C@H]1C(=O)N[C@@H](Cc1ccccc1)C(=O)O` (H-[Sar]RV[Phe(4-Cl)]IHPF-OH), the Kb in experiment [1] is 31.6 nM. The same molecule had a Blood pressure in experiment [2] of 5.5 mmHg. Moreover, the ID50 in experiment [3] was determined as 30 ng min-1 rat-1. The Activity in experiment [4] is 0%.
`CC[C@H](C)[C@H](NC(=O)[C@H](Cc1ccc(SCNC(C)=O)cc1)NC(=O)[C@@H](NC(=O)[C@H](CCCN=C(N)N)NC(=O)CNC)C(C)C)C(=O)N[C@@H](Cc1c[nH]cn1)C(=O)N1CCC[C@H]1C(=O)N[C@@H](Cc1ccccc1)C(=O)O` (H-[Sar]RV[X2]IHPF-OH): the Kb in experiment [1] was 8.13 nM. Also, the Activity in experiment [4] amounted to 9%.
Regarding `CC[C@H](C)[C@H](NC(=O)C1CCCN1C(=O)[C@H](Cc1c[nH]cn1)NC(=O)[C@@H](NC(=O)[C@H](Cc1ccc(O)cc1)NC(=O)[C@@H](NC(=O)[C@H](CCCN=C(N)N)NC(=O)CNC)C(C)C)[C@@H](C)CC)C(=O)O` (single isomer, unassigned), the Kb in experiment [1] is 0.794 nM. Also, the Blood pressure in experiment [2] came out at 10 mmHg. This molecule also gave an ID50 in experiment [3] of 10 ng min-1 rat-1.
`CC[C@H](C)[C@H](NC(=O)[C@H](Cc1ccc(N)cc1)NC(=O)[C@@H](NC(=O)[C@H](CCCN=C(N)N)NC(=O)CNC)C(C)C)C(=O)N[C@@H](Cc1c[nH]cn1)C(=O)N1CCC[C@H]1C(=O)N[C@@H](Cc1ccccc1)C(=O)O` (H-[Sar]RV[Phe(4-NH2)]IHPF-OH): in experiment [4], the Activity is 15%.
On to `CC[C@H](C)[C@H](NC(=O)[C@H](Cc1ccc(O)cc1)NC(=O)[C@@H](NC(=O)[C@H](CCCN=C(N)N)NC(=O)CNC)C(C)C)C(=O)N[C@@H](Cc1c[nH]cn1)C(=O)N1CCC[C@H]1C(=O)N[C@H](Cc1ccc(O)cc1)C(=O)O`, for which, in experiment [1], the Kb is 5.62 nM. The same molecule registered a Blood pressure in experiment [2] of 15 mmHg. In experiment [3], this molecule displayed an ID50 of 20 ng min-1 rat-1. Moreover, the Activity in experiment [4] turned out to be 0%.
Regarding `CC[C@H](C)[C@H](NC(=O)[C@H](Cc1ccc(F)cc1)NC(=O)[C@@H](NC(=O)[C@H](CCCN=C(N)N)NC(=O)CNC)C(C)C)C(=O)N[C@@H](Cc1c[nH]cn1)C(=O)N1CCC[C@H]1C(=O)N[C@@H](Cc1ccccc1)C(=O)O`, the Kb in experiment [1] was 31.6 nM. The same molecule yielded a Blood pressure in experiment [2] of 22 mmHg. The ID50 in experiment [3] worked out at 150 ng min-1 rat-1. For the same molecule, in experiment [4], the Activity amounted to 0%.
With `CC[C@H](C)[C@H](NC(=O)[C@H](Cc1ccc(S(=O)(=O)O)cc1)NC(=O)[C@@H](NC(=O)[C@H](CCCN=C(N)N)NC(=O)CNC)C(C)C)C(=O)N[C@@H](Cc1c[nH]cn1)C(=O)N1CCC[C@H]1C(=O)N[C@@H](Cc1ccccc1)C(=O)O` (H-[Sar]RV[Phe(4-SO3H)]IHPF-OH), the Kb in experiment [1] is over 1000 nM. This molecule also registered an Activity in experiment [4] of 0%.
Take `CC[C@H](C)[C@H](NC(=O)[C@H](Cc1ccc(O)cc1)NC(=O)[C@@H](NC(=O)[C@H](CCCN=C(N)N)NC(=O)CNC)C(C)C)C(=O)N[C@@H](Cc1c[nH]cn1)C(=O)N1CCC[C@H]1C(=O)N[C@H](Cc1ccccc1)C(=O)O`: the Kb in experiment [1] was 1 nM. The molecule further displayed a Blood pressure in experiment [2] of 10 mmHg. The molecule also registered an ID50 in experiment [3] of 12.5 ng min-1 rat-1.
As for `CC[C@H](C)[C@H](NC(=O)[C@H](Cc1ccccc1)NC(=O)[C@@H](NC(=O)[C@H](CCCN=C(N)N)NC(=O)CNC)C(C)C)C(=O)N[C@@H](Cc1c[nH]cn1)C(=O)N1CCC[C@H]1C(=O)N[C@@H](Cc1ccc(O)cc1)C(=O)O`, in experiment [1], the Kb is 31.6 nM. Also, the Blood pressure in experiment [2] stood at 5.5 mmHg. In experiment [3], this molecule registered an ID50 of 50 ng min-1 rat-1. For the same molecule, in experiment [4], the Activity stood at 0%.
`CC[C@H](C)[C@H](NC(=O)[C@H](Cc1ccc(O)cc1)NC(=O)[C@@H](NC(=O)[C@H](CCCN=C(N)N)NC(=O)CNC)C(C)C)C(=O)N[C@@H](Cc1c[nH]cn1)C(=O)N1CCC[C@H]1C(=O)N[C@@H](Cc1ccccc1)C(=O)O` showed a Blood pressure in experiment [2] of 50 mmHg.
As for `CC[C@H](C)[C@H](NC(=O)[C@@H]1CCCN1C(=O)[C@H](Cc1c[nH]cn1)NC(=O)[C@@H](NC(=O)[C@H](Cc1ccc(B(O)O)cc1)NC(=O)[C@@H](NC(=O)[C@H](CCCN=C(N)N)NC(=O)CNC)C(C)C)[C@@H](C)CC)C(=O)O` (H-[Sar]RV[Phe(4-B(OH)2)]IHPI-OH), the Kb in experiment [1] was 2000 nM. The same molecule had a Blood pressure in experiment [2] of 0 mmHg. Also, the ID50 in experiment [3] is listed as 500 ng min-1 rat-1. Moreover, the Activity in experiment [4] is 0%.
For `CC[C@H](C)[C@H](NC(=O)[C@@H]1CCCN1C(=O)[C@H](Cc1c[nH]cn1)NC(=O)[C@@H](NC(=O)[C@H](Cc1ccc(Cl)cc1)NC(=O)[C@@H](NC(=O)[C@H](CCCN=C(N)N)NC(=O)CNC)C(C)C)[C@@H](C)CC)C(=O)O` (H-[Sar]RV[Phe(4-Cl)]IHPI-OH), in that order: over 1000 nM, 2 mmHg, 500 ng min-1 rat-1 and 0%.
On the same counts, the results for `CC[C@H](C)[C@H](NC(=O)[C@H](Cc1ccccc1)NC(=O)[C@@H](NC(=O)[C@H](CCCN=C(N)N)NC(=O)CNC)C(C)C)C(=O)N[C@@H](Cc1c[nH]cn1)C(=O)N1CCC[C@H]1C(=O)N[C@H](Cc1ccc(O)cc1)C(=O)O` are 100 nM, 5 mmHg, 30 ng min-1 rat-1 and 0%.
For the molecule `CC[C@H](C)[C@H](NC(=O)[C@H](Cc1ccccc1)NC(=O)[C@@H](NC(=O)[C@H](CCCN=C(N)N)NC(=O)CNC)C(C)C)C(=O)N[C@@H](Cc1c[nH]cn1)C(=O)N1CCC[C@H]1C(=O)N[C@@H](Cc1ccccc1)C(=O)O` (H-[Sar]RVFIHPF-OH), in experiment [1], the Kb was 12.6 nM. In experiment [4], this molecule registered an Activity of 22%.
Regarding `CC[C@H](C)[C@H](NC(=O)[C@H](Cc1ccc(S)cc1)NC(=O)[C@@H](NC(=O)[C@H](CCCN=C(N)N)NC(=O)CNC)C(C)C)C(=O)N[C@@H](Cc1c[nH]cn1)C(=O)N1CCC[C@H]1C(=O)N[C@@H](Cc1ccccc1)C(=O)O` (H-[Sar]RV[X1]IHPF-OH), the Kb in experiment [1] is over 1000 nM. In experiment [4], this molecule gave an Activity of 0.9%.
Regarding `CC[C@H](C)[C@H](NC(=O)[C@H](Cc1ccc(B(O)O)cc1)NC(=O)[C@@H](NC(=O)[C@H](CCCN=C(N)N)NC(=O)CNC)C(C)C)C(=O)N[C@@H](Cc1c[nH]cn1)C(=O)N1CCC[C@H]1C(=O)N[C@@H](Cc1ccccc1)C(=O)O` (H-[Sar]RV[Phe(4-B(OH)2)]IHPF-OH), the Activity in experiment [4] was 10%.
With `CC[C@H](C)[C@H](NC(=O)[C@@H]1CCCN1C(=O)[C@H](Cc1c[nH]cn1)NC(=O)[C@@H](NC(=O)[C@H](Cc1ccc([N+](=O)[O-])cc1)NC(=O)[C@@H](NC(=O)[C@H](CCCN=C(N)N)NC(=O)CNC)C(C)C)[C@@H](C)CC)C(=O)O` (H-[Sar]RV[Phe(4-NO2)]IHPI-OH), the Kb in experiment [1] is 79.4 nM. In addition, the Blood pressure in experiment [2] came to 5 mmHg. Moreover, the Activity in experiment [4] amounted to 0%.
With H-DRVYIHPL-OH, the Kb in experiment [1] is 1.66 nM. In addition, the Activity in experiment [4] was under 0.1%.
Consider `CC[C@H](C)[C@H](NC(=O)[C@H](Cc1ccc(S(N)(=O)=O)cc1)NC(=O)[C@@H](NC(=O)[C@H](CCCN=C(N)N)NC(=O)CNC)C(C)C)C(=O)N[C@@H](Cc1c[nH]cn1)C(=O)N1CCC[C@H]1C(=O)N[C@@H](Cc1ccccc1)C(=O)O` (H-[Sar]RV[Phe(4-SO2NH2)]IHPF-OH), for which the Activity in experiment [4] stood at 0.9%.

Values taken from ChEMBL document CHEMBL1124503, “The role of position 4 in angiotensin II antagonism: a structure-activity study” (J Med Chem, 1989).
